Test results: ChEMBL document CHEMBL1125209, “Boc-CCK-4 derivatives containing side-chain ureas as potent and selective CCK-a receptor agonists” (J Med Chem, 1991)
*1 amine or outer side, *2 acyl side, *3 side chain or, on linkers, in order; H or OH if unused. Where a SMILES comes first, the peptide text is derived from it. Side-chain parts run from the residue outwards. [ ]: non-standard residue; d: D form. The star is where a group is joined. NH(2,6-Me2-phenyl) = Cc1cccc(C)c1N*; NH(3-Cl-phenyl) = Clc1cccc(N*)c1; NH(4-Cl-phenyl) = Clc1ccc(N*)cc1; NH(4-Me-phenyl) = Cc1ccc(N*)cc1; NH(2-Me-phenyl) = Cc1ccccc1N*; hLys = NCCCCC[C@H](N)C(=O)O; NH(2-ClPh) = Clc1ccccc1N*; X9 = FC(F)(F)c1cccc(N*)c1; Boc = CC(C)(C)OC(=O)*; CO = O=C([*:1])[*:2]; NHBn = c1ccc(CN*)cc1; X10 = Brc1ccccc1N*; X5 = Cc1cccc(N*)c1; X6 = COc1ccccc1N*

How the values were obtained:
[1] = target: T1, Cholecystokinin receptor type A (Cavia porcellus, UniProt Q63931); assay: Binding affinity for Cholecystokinin type A receptor in guinea pig pancreas by using [125I]BH-CCK-8 as radioligand
T1 sequence (Q63931 whole entry): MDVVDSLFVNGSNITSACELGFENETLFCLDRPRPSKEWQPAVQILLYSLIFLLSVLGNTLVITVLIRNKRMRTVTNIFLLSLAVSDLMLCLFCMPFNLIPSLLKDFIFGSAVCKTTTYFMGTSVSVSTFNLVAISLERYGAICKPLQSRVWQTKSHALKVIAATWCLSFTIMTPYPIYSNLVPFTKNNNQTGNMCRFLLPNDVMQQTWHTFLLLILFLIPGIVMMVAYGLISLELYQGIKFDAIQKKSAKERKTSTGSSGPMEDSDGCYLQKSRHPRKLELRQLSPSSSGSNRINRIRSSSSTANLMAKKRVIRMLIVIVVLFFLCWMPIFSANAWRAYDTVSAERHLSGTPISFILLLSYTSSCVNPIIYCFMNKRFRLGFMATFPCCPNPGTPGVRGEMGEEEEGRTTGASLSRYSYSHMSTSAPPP

Cavia porcellus [2] = organism: Cavia porcellus; assay: Percentage response in phosphoinositide hydrolysis relative to maximal response elicited by CCK-8 in guinea pig pancreatic acini; format: functional
Procedure, shortened: (§1)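 Guinea pig pancreatic acini, phosphoinositide hydrolysis. […] Efficacy is expressed as % of the maximal response elicited by CCK-8. Each determination was run in duplicate with <5% sample variability. Means ±SE are given for three or more determinations.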

Cavia porcellus [3] = organism: Cavia porcellus; assay: Effective concentration for hydrolysis of phosphoinositide in guinea pig pancreatic Acini; format: functional; procedure, shortened: as §1
Cavia porcellus [4] = organism: Cavia porcellus; assay: The compound was tested for effective concentration for amylase release in guinea pig pancreatic Acini; format: functional
Procedure, shortened: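 Amylase release from guinea pig pancreatic acini. […] Each determination was run in duplicate with <5% sample variability. Means ±SE are given where there were three or more determinations.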

Compound	IC50 [1] [nM]	Max response (Cavia porcellus [2]) [%]	EC50 (Cavia porcellus [3]) [nM]	EC50 (Cavia porcellus [4]) [nM]
CC(C)(C)OC(=O)N[C@@H](Cc1c[nH]c2ccccc12)C(=O)N[C@@H](CCCC/N=C(\S)Nc1ccc(Cl)cc1)C(=O)N[C@@H](CC(=O)O)C(=O)N[C@@H](Cc1ccccc1)C(N)=O	270			
Cc1cccc(C)c1NC(=O)NCCCC[C@H](NC(=O)[C@H](Cc1c[nH]c2ccccc12)NC(=O)OC(C)(C)C)C(=O)N[C@@H](CC(=O)O)C(=O)N[C@@H](Cc1ccccc1)C(N)=O (Boc-WK([CO-NH(2,6-Me2-phenyl)])DF-NH2)	800	40	910	
CC(C)(C)OC(=O)N[C@@H](Cc1c[nH]c2ccccc12)C(=O)N[C@@H](CCCCNC(=O)Nc1ccccc1Cl)C(=O)N[C@@H](CC(=O)O)C(=O)N[C@@H](Cc1ccccc1)C(N)=O (Boc-WK([CO-NH(2-ClPh)])DF-NH2)		91	4.6	
Cc1ccccc1NC(=O)NCCCC[C@H](NC(=O)[C@H](Cc1c[nH]c2ccccc12)NC(=O)OC(C)(C)C)C(=O)N[C@@H](CC(=O)O)C(=O)N[C@@H](Cc1ccccc1)C(N)=O (Boc-WK([CO-NH(2-Me-phenyl)])DF-NH2)		101	12	
CC(C)(C)OC(=O)N[C@@H](Cc1c[nH]c2ccccc12)C(=O)N[C@@H](CCCCNC(=O)Nc1cccc(Cl)c1)C(=O)N[C@@H](CC(=O)O)C(=O)N[C@@H](Cc1ccccc1)C(N)=O (Boc-WK([CO-NH(3-Cl-phenyl)])DF-NH2)	51	93		4.4
CC(C)(C)OC(=O)N[C@@H](Cc1c[nH]c2ccccc12)C(=O)N[C@@H](CCCCNC(=O)Nc1ccc(Cl)cc1)C(=O)N[C@@H](CC(=O)O)C(=O)N[C@@H](Cc1ccccc1)C(N)=O (Boc-WK([CO-NH(4-Cl-phenyl)])DF-NH2)	60	91		9.6
Cc1ccc(NC(=O)NCCCC[C@H](NC(=O)[C@H](Cc2c[nH]c3ccccc23)NC(=O)OC(C)(C)C)C(=O)N[C@@H](CC(=O)O)C(=O)N[C@@H](Cc2ccccc2)C(N)=O)cc1 (Boc-WK([CO-NH(4-Me-phenyl)])DF-NH2)		91	140	
CC(C)(C)OC(=O)N[C@@H](Cc1c[nH]c2ccccc12)C(=O)N[C@@H](CCCCNC(=O)NCc1ccccc1)C(=O)N[C@@H](CC(=O)O)C(=O)N[C@@H](Cc1ccccc1)C(N)=O (Boc-WK([CO-NHBn])DF-NH2)	230			
Cc1cccc(NC(=O)NCCCC[C@H](NC(=O)[C@H](Cc2c[nH]c3ccccc23)NC(=O)OC(C)(C)C)C(=O)N[C@@H](CC(=O)O)C(=O)N[C@@H](Cc2ccccc2)C(N)=O)c1 (Boc-WK([CO-X5])DF-NH2)		95	51	
COc1ccccc1NC(=O)NCCCC[C@H](NC(=O)[C@H](Cc1c[nH]c2ccccc12)NC(=O)OC(C)(C)C)C(=O)N[C@@H](CC(=O)O)C(=O)N[C@@H](Cc1ccccc1)C(N)=O (Boc-WK([CO-X6])DF-NH2)		100	8.4	
CC(C)(C)OC(=O)N[C@@H](Cc1c[nH]c2ccccc12)C(=O)N[C@@H](CCCCNC(=O)Nc1cccc(C(F)(F)F)c1)C(=O)N[C@@H](CC(=O)O)C(=O)N[C@@H](Cc1ccccc1)C(N)=O (Boc-WK([CO-X9])DF-NH2)	59			
CC(C)(C)OC(=O)N[C@@H](Cc1c[nH]c2ccccc12)C(=O)N[C@@H](CCCCNC(=O)Nc1ccccc1Br)C(=O)N[C@@H](CC(=O)O)C(=O)N[C@@H](Cc1ccccc1)C(N)=O (Boc-WK([CO-X10])DF-NH2)	3.6			
Cc1ccccc1NC(=O)NCCCCC[C@H](NC(=O)[C@H](Cc1c[nH]c2ccccc12)NC(=O)OC(C)(C)C)C(=O)N[C@@H](CC(=O)O)C(=O)N[C@@H](Cc1ccccc1)C(N)=O (Boc-W[hLys]([CO-NH(2-Me-phenyl)])DF-NH2)	93	83		12
CSCC[C@H](NC(=O)[C@H](Cc1ccc(OS(=O)(=O)O)cc1)NC(=O)[C@@H](N)CC(=O)O)C(=O)NCC(=O)N[C@@H](Cc1c[nH]c2ccccc12)C(=O)N[C@@H](CCSC)C(=O)N[C@@H](CC(=O)O)C(=O)N[C@@H](Cc1ccccc1)C(N)=O [SINCALIDE]			1.2	0.47
